≈ marks a conversion by molar mass, not a printed value.
Experiments:
Format in all cases: functional
[1] = tested on: Staphylococcus aureus; assay: Antibacterial activity against quinoline-susceptible methicillin-resistant Staphylococcus aureus by agar dilution method
How it was run: (§1)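 Read-out is the minimum inhibitory concentration (MIC), found by a conventional agar dilution procedure.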

[2] = tested on: Staphylococcus aureus; assay: Antibacterial activity against quinoline-resistant methicillin-resistant Staphylococcus aureus by agar dilution method; how it was run: as §1
[3] = tested on: Enterococcus faecalis; assay: Antibacterial activity against Enterococcus faecalis by agar dilution method
How it was run: (§2)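 Read-out is the minimum inhibitory concentration (MIC), determined by a conventional agar dilution procedure against a panel of Gram-positive and Gram-negative bacteria.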

[4] = tested on: Streptococcus pneumoniae; assay: Antibacterial activity against Streptococcus pneumoniae by agar dilution method; how it was run: as §2
[5] = tested on: Moraxella catarrhalis; assay: Antibacterial activity against Moraxella catarrhalis by agar dilution method; how it was run: as §2
[6] = tested on: Haemophilus influenzae; assay: Antibacterial activity against Haemophilus influenzae by agar dilution method; how it was run: as §2
[7] = tested on: Escherichia coli; assay: Antibacterial activity against Escherichia coli without AcrAB efflux system by agar dilution method
[8] = tested on: Escherichia coli; assay: Antibacterial activity against Escherichia coli with AcrAB efflux system by agar dilution method
[9] = tested on: Staphylococcus aureus; assay: Antibacterial activity against quinoline-intermediate methicillin-resistant Staphylococcus aureus by agar dilution method; how it was run: as §1
[10] = tested on: Pseudomonas aeruginosa; assay: Antibacterial activity against Pseudomonas aeruginosa by agar dilution method; how it was run: as §2

Row | SMILES | MIC [1] [µg/mL] | MIC [2] [µg/mL] | MIC [3] [µg/mL] | MIC [4] [µg/mL] | MIC [5] [µg/mL] | MIC [6] [µg/mL] | MIC [7] [µg/mL] | MIC [8] [µg/mL] | MIC [9] [µg/mL] | MIC [10] [µg/mL]
1 | O=C(O)c1cn(C2CC2)c2cc(N3CCNCC3)c(F)cc2c1=O [CIPROFLOXACIN] | 1 (≈ 3.02 µM) | > 64 | 2 (≈ 6.04 µM) | 4 (≈ 12.1 µM) | 0.063 (≈ 0.19 µM) | ≤ 0.008 | ≤ 0.008 | ≤ 0.008 |  | 
2 | O=C(O)c1cn(C2CC2)c2c(F)c(N3CC(Sc4nc5ccccc5s4)C3)c(F)cc2c1=O | 1 (≈ 2.06 µM) | 32 (≈ 65.9 µM) | 4 (≈ 8.24 µM) | 4 (≈ 8.24 µM) | 0.5 (≈ 1.03 µM) | 0.5 (≈ 1.03 µM) | 8 (≈ 16.5 µM) | 8 (≈ 16.5 µM) | 4 (≈ 8.24 µM) | > 32
3 | Cc1ccc(NC2CN(c3c(F)cc4c(=O)c(C(=O)O)cn(C5CC5)c4c3F)C2)cc1 | 0.031 (≈ 0.0729 µM) | 16 (≈ 37.6 µM) | 0.5 (≈ 1.18 µM) | 0.5 (≈ 1.18 µM) | 0.031 (≈ 0.0729 µM) | ≤ 0.008 | 0.063 (≈ 0.148 µM) | 0.5 (≈ 1.18 µM) | 0.5 (≈ 1.18 µM) | 16 (≈ 37.6 µM)
4 | O=C(O)c1cn(C2CC2)c2c(F)c(N3CC(Nc4ccccc4)C3)c(F)cc2c1=O | 0.016 (≈ 0.0389 µM) | 32 (≈ 77.8 µM) | 0.25 (≈ 0.608 µM) | 0.25 (≈ 0.608 µM) | 0.016 (≈ 0.0389 µM) | ≤ 0.008 | 0.031 (≈ 0.0754 µM) | 0.25 (≈ 0.608 µM) | 0.5 (≈ 1.22 µM) | 4 (≈ 9.72 µM)
5 | O=C(O)c1cn(C2CC2)c2c(F)c(N3CC(Sc4ncccn4)C3)c(F)cc2c1=O | 0.063 (≈ 0.146 µM) | 32 (≈ 74.3 µM) | 0.25 (≈ 0.581 µM) | 1 (≈ 2.32 µM) | 0.063 (≈ 0.146 µM) | ≤ 0.008 | 1 (≈ 2.32 µM) | 1 (≈ 2.32 µM) | 1 (≈ 2.32 µM) | 8 (≈ 18.6 µM)
6 | O=C(O)c1cn(C2CC2)c2c(F)c(N3CC(Sc4nc5ccccc5o4)C3)c(F)cc2c1=O | 1 (≈ 2.13 µM) | 32 (≈ 68.2 µM) | 2 (≈ 4.26 µM) | 2 (≈ 4.26 µM) | 0.5 (≈ 1.07 µM) | 0.5 (≈ 1.07 µM) | 8 (≈ 17 µM) | 8 (≈ 17 µM) | 2 (≈ 4.26 µM) | > 32
7 | CCOC(=O)c1ccc(NC2CN(c3c(F)cc4c(=O)c(C(=O)O)cn(C5CC5)c4c3F)C2)cc1 | 0.031 (≈ 0.0641 µM) | > 16 | 2 (≈ 4.14 µM) | 0.125 (≈ 0.259 µM) | 0.125 (≈ 0.259 µM) | ≤ 0.008 | 0.25 (≈ 0.517 µM) | 2 (≈ 4.14 µM) | 1 (≈ 2.07 µM) | > 16
8 | COc1ccc(NC2CN(c3c(F)cc4c(=O)c(C(=O)O)cn(C5CC5)c4c3F)C2)cc1 | 0.031 (≈ 0.0702 µM) | 16 (≈ 36.2 µM) | 0.25 (≈ 0.566 µM) | 0.063 (≈ 0.143 µM) | 0.031 (≈ 0.0702 µM) | ≤ 0.008 | 0.031 (≈ 0.0702 µM) | 0.25 (≈ 0.566 µM) | 0.25 (≈ 0.566 µM) | 4 (≈ 9.06 µM)
9 | O=C(O)c1cn(C2CC2)c2c(F)c(N3CC(Nc4ccc(Cl)cc4)C3)c(F)cc2c1=O | 0.063 (≈ 0.141 µM) | 16 (≈ 35.9 µM) | 1 (≈ 2.24 µM) | 0.5 (≈ 1.12 µM) | 0.063 (≈ 0.141 µM) | ≤ 0.008 | 0.125 (≈ 0.28 µM) | 1 (≈ 2.24 µM) | 1 (≈ 2.24 µM) | > 16
10 | Cc1ccc(SC2CN(c3c(F)cc4c(=O)c(C(=O)O)cn(C5CC5)c4c3F)C2)cc1 | 2 (≈ 4.52 µM) | > 32 | 16 (≈ 36.2 µM) | 32 (≈ 72.3 µM) | 2 (≈ 4.52 µM) | 0.25 (≈ 0.565 µM) | 32 (≈ 72.3 µM) | 32 (≈ 72.3 µM) | 32 (≈ 72.3 µM) | > 32
11 | O=C(O)c1cn(C2CC2)c2c(F)c(N3CC(N(Cc4ccccc4)Cc4ccccc4)C3)c(F)cc2c1=O | > 64 | > 64 | > 64 | > 64 | > 64 | 8 (≈ 15.5 µM) | 64 (≈ 124 µM) | > 64 | > 64 | > 64
12 | Cn1nnnc1SC1CN(c2c(F)cc3c(=O)c(C(=O)O)cn(C4CC4)c3c2F)C1 | 0.125 (≈ 0.288 µM) | > 32 | 1 (≈ 2.3 µM) | 2 (≈ 4.6 µM) | 0.063 (≈ 0.145 µM) | < 0.008 | 0.125 (≈ 0.288 µM) | 1 (≈ 2.3 µM) | 2 (≈ 4.6 µM) | 8 (≈ 18.4 µM)
13 | COc1c(N2CCNC(C)C2)c(F)cc2c(=O)c(C(=O)O)cn(C3CC3)c12 (stereo not given) [GATIFLOXACIN] | 0.25 (≈ 0.666 µM) | > 128 | 1 (≈ 2.66 µM) | 0.5 (≈ 1.33 µM) | 0.063 (≈ 0.168 µM) | ≤ 0.008 | 0.063 (≈ 0.168 µM) | 0.063 (≈ 0.168 µM) | 2 (≈ 5.33 µM) | 1 (≈ 2.66 µM)
14 | Cn1cnnc1SC1CN(c2c(F)cc3c(=O)c(C(=O)O)cn(C4CC4)c3c2F)C1 | 0.25 (≈ 0.577 µM) | > 16 | 1 (≈ 2.31 µM) | 2 (≈ 4.61 µM) | 0.123 (≈ 0.284 µM) | ≤ 0.008 | 0.25 (≈ 0.577 µM) | 1 (≈ 2.31 µM) | 4 (≈ 9.23 µM) | 8 (≈ 18.5 µM)
15 | Cn1nnnc1Sc1c(F)cc2c(=O)c(C(=O)O)cn(C3CC3)c2c1F | 16 (≈ 42.2 µM) | > 16 | > 16 | > 16 | 4 (≈ 10.5 µM) | 0.125 (≈ 0.33 µM) | 1 (≈ 2.64 µM) | 16 (≈ 42.2 µM) | > 16 | > 16
16 | C[C@H]1COc2c(N3CCN(C)CC3)c(F)cc3c(=O)c(C(=O)O)cn1c23.C[C@H]1COc2c(N3CCN(C)CC3)c(F)cc3c(=O)c(C(=O)O)cn1c23.O [LEVOFLOXACIN] | 0.5 | > 128 | 2 |  | 0.063 | ≤ 0.008 |  |  | 4 | 0.5
